Data on one molecule can be found in article PMC8799877 (Acta Pharmaceutica Sinica. B, 2021).

The nature of data set [1]: In vivo pharmacokinetic study. The settings on record: for CL_F_pred / Vz_F_pred: rats. The arrangement: species or system male Sprague-Dawley rats. In outline: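 Male SD rats (n = 3) dosed iv at 2 mg/kg or orally at 10 mg/kg. Plasma separated by centrifugation at 4 °C, 6000 rpm, 8 min, and analysed by LC–MS. Parameters reported as mean ± SD.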
A short description of data set [2]: MTT cytotoxicity / cell viability in NRCMs. It counts as cell-based. The settings on record: Sprague-Dawley, rat, primary neonatal rat cardiac myocytes (NRCMs).
Another data set deals with BRD4(1) (Homo sapiens, UniProt O60885). In words: HTRF bromodomain binding assay, BRD4. (Time-resolved FRET reads energy transfer from a long-lived donor to a nearby acceptor.)
In the next data set the target is BRD4(2) (Homo sapiens, UniProt O60885). In words: HTRF bromodomain binding assay, BRD4.
Another data set addresses BRD4 (Rattus norvegicus, UniProt A0A8I6A216). In words: Cellular thermal shift assay. The settings on record: NRCFs, 10 μmol/L, 4 h, heated from 43 to 61 °C. It counts as cell-based.
A short description of data set [3]: MTT cytotoxicity / cell viability in NRCFs. It counts as cell-based. The settings on record: Sprague-Dawley, rat, primary neonatal rat cardiac fibroblasts (NRCFs).
The mark [4] stands for this setting: male, Sprague-Dawley, rat, plasma, iv, 2 mg/kg.
Where [5] appears, read: male, Sprague-Dawley, rat, plasma, po, 10 mg/kg.

In data set [1] (setting [4]), `NS(=O)(=O)c1ccc(Nc2nc(-c3ccc(F)cc3)c3ccccc3n2)cc1` [Compound 28] came in with an AUC(0-inf) of 7130 ng·h/mL, an AUC(0-t) of 7100 ng·h/mL, a Cmax of 2820 ng/mL and an MRT last of 3.46 h. The half-life in data set [1] (setting [4]) was 3.13 h. Further, the bioavailability in data set [1] (male, Sprague-Dawley, rat, plasma, oral, 10 mg/kg) was determined as 43.1%. In data set [1] (setting [5]), this molecule had an AUC(0-inf) of 15400 ng·h/mL, an AUC(0-t) of 15300 ng·h/mL, a Cmax of 2170 ng/mL and an MRT last of 4.27 h. In data set [1] (setting [5]), the Tmax was found to be 2.67 h and the half-life is 1.77 h. In addition, in data set [1] (iv 2 mg/kg), the CL_F_pred amounted to 4.67 mL/min/kg and the Vz_F_pred turned out to be 1.27 L/kg. In data set [1] (po 10 mg/kg), this molecule displayed a CL_F_pred of 12 mL/min/kg and a Vz_F_pred of 1.77 L/kg. In data set [2], this molecule returned an IC50 at 24 h of 19.1 ± 1.4 µM. At BRD4(1), this molecule came in with an IC50 of 0.286 ± 0.046 µM. The same molecule had an IC50 on BRD4(2) of 0.242 ± 0.049 µM. Moreover, the “BRD4 thermal stabilization (CETSA, Western blot)” value on BRD4 is “could efficiently stabilize BRD4 from 43 to 61 °C”. In data set [3], the midpoint of inhibition, the IC50 at 24 h, lay at 48.2 ± 1.68 µM.

As a reminder, the AUC(0-inf) is the area under the concentration-time curve extrapolated to infinity. Lower therefore signals less exposure. A word on the AUC(0-t): it is exposure summed from dosing to a finite time, without extrapolation to infinity. Low values mean less exposure, high ones more exposure. For orientation: Cmax means the maximum level reached in the sampled fluid or tissue. The MRT last is a mean duration of stay, worked out from the concentration-time curve. Broadly, the half-life is the time needed for the level to fall by half in the phase considered. A high value points to slow decline. A word on the bioavailability: it is the share of a dose that reaches the circulation, judged against a reference dose that is usually intravenous. High values mean good availability, low ones poor availability. One may read the Tmax as the time from dosing to the highest level. What is called IC50 is the midpoint of a concentration-inhibition curve.
